Reference: ChEMBL document CHEMBL3621177, “Modulation of the Interaction between a Peptide Ligand and a G Protein-Coupled Receptor by Halogen Atoms” (ACS Med Chem Lett, 2015)

Experiments:
[1] = Displacement of [3H]diprenorphine from zebrafish mu opioid receptor expressed in HEK293 cell membranes by radioligand displacement assay; parameters: species or system Danio rerio
In short: (§1)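 Competition binding on membranes from stably transfected HEK293 cells expressing the zebrafish μ, δ1a or δ1b receptor. Cells were grown to 80% confluence, harvested and pelleted before membrane preparation. [3H]-diprenorphine served as radioligand. Nonspecific binding was defined with 10 μM naloxone. Data were fitted to a one-site displacement model.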

[2] = Displacement of [3H]diprenorphine from zebrafish delta1a opioid receptor expressed in HEK293 cell membranes by radioligand displacement assay; parameters: species or system Danio rerio; in short: as §1
[3] = Displacement of [3H]diprenorphine from zebrafish delta1b opioid receptor expressed in HEK293 cell membranes by radioligand displacement assay; parameters: species or system Danio rerio; in short: as §1
[4] = species: Danio rerio; experiment: Selectivity index, ratio of Ki for zebrafish delta1a opioid receptor to Ki for zebrafish mu opioid receptor

SMILES	Ki [1]	Ki [2]	Ki [3]	Ratio Ki [4]
CC(C)C[C@H](NC(=O)[C@H](Cc1ccccc1Cl)NC(=O)CNC(=O)CNC(=O)[C@@H](N)Cc1ccc(O)cc1)C(=O)O	1.21 µM	0.0428 µM	0.0572 µM	
NC(=O)[C@H](Cc1ccc(I)cc1)NC(=O)[C@H](Cc1c[nH]c2ccccc12)NC(=O)[C@@H]1CCCN1C(=O)[C@@H](N)Cc1ccc(O)cc1	0.294 µM	1.59 µM	1.97 µM	
CC(C)C[C@H](NC(=O)[C@H](Cc1ccc(F)cc1)NC(=O)CNC(=O)CNC(=O)[C@@H](N)Cc1ccc(O)cc1)C(=O)O	0.21 µM	0.0117 µM	0.0106 µM	
CC(C)C[C@H](NC(=O)[C@H](Cc1ccc(I)cc1)NC(=O)CNC(=O)CNC(=O)[C@@H](N)Cc1ccc(O)cc1)C(=O)O	0.54 µM	0.0446 µM	0.0529 µM	
CC(C)C[C@H](NC(=O)[C@H](Cc1ccccc1Br)NC(=O)CNC(=O)CNC(=O)[C@@H](N)Cc1ccc(O)cc1)C(=O)O	1.43 µM	0.0242 µM	0.0323 µM	
CC(C)C[C@H](NC(=O)[C@H](Cc1ccc(Br)cc1)NC(=O)CNC(=O)CNC(=O)[C@@H](N)Cc1ccc(O)cc1)C(=O)O	0.287 µM	0.0341 µM	0.0276 µM	
NC(=O)[C@H](Cc1ccc(Cl)cc1)NC(=O)[C@H](Cc1c[nH]c2ccccc12)NC(=O)[C@@H]1CCCN1C(=O)[C@@H](N)Cc1ccc(O)cc1	0.0719 µM	1.7 µM	2.33 µM	
NC(=O)[C@H](Cc1ccc(Br)cc1)NC(=O)[C@H](Cc1c[nH]c2ccccc12)NC(=O)[C@@H]1CCCN1C(=O)[C@@H](N)Cc1ccc(O)cc1	0.135 µM	1.9 µM	2.69 µM	
NC(=O)[C@H](Cc1ccccc1)NC(=O)[C@H](Cc1c[nH]c2ccccc12)NC(=O)[C@@H]1CCCN1C(=O)[C@@H](N)Cc1ccc(O)cc1 [ENDOMORPHIN-1]	0.0328 µM	8.47 µM	6.21 µM	258
CC(C)C[C@H](NC(=O)[C@H](Cc1ccccc1F)NC(=O)CNC(=O)CNC(=O)[C@@H](N)Cc1ccc(O)cc1)C(=O)O	2.23 µM	0.115 µM	0.0911 µM	
CC(C)C[C@H](NC(=O)[C@H](Cc1ccccc1I)NC(=O)CNC(=O)CNC(=O)[C@@H](N)Cc1ccc(O)cc1)C(=O)O	0.401 µM	0.0155 µM	0.0285 µM	
NC(=O)[C@H](Cc1ccc(F)cc1)NC(=O)[C@H](Cc1c[nH]c2ccccc12)NC(=O)[C@@H]1CCCN1C(=O)[C@@H](N)Cc1ccc(O)cc1	0.0516 µM	5.33 µM	4.8 µM	
CC(C)C[C@H](NC(=O)[C@H](Cc1ccc(Cl)cc1)NC(=O)CNC(=O)CNC(=O)[C@@H](N)Cc1ccc(O)cc1)C(=O)O	0.312 µM	0.0445 µM	0.0406 µM	
